This is an account of results in ChEMBL document CHEMBL1157790, “3'-bromo analogues of pyrimidine nucleosides as a new class of potent inhibitors of Mycobacterium tuberculosis” (J Med Chem, 2010).

What all share (assay type): functional
In test [1] the test system is Mycobacterium tuberculosis. The experiment in a line: Antimycobacterial activity against rifampin-resistant Mycobacterium tuberculosis H37Rv at 1 ug/ml by radiometric BACTEC assay. The method, boiled down:
(§1)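 Isoniazid- or rifampicin-resistant H37Rv, growing inoculum 2.5-5.0 × 10⁵ CFU/vial, in radiometric 7H12 (BACTEC 12B) medium at 37 °C with two-fold compound dilutions. Growth index read daily in a BACTEC 460 until the 1:100 inoculum control reached GI 30. Percent inhibition = GI test/GI control × 100.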

Test [2] concerns Mycobacterium tuberculosis. Description: Antimycobacterial activity against isoniazid-resistant Mycobacterium tuberculosis H37Rv at 2 ug/ml by radiometric BACTEC assay. The method, boiled down:
as §1

Test [3] has as its system Mycobacterium tuberculosis. Description: Antimycobacterial activity against rifampin-resistant Mycobacterium tuberculosis H37Rv at 2 ug/ml by radiometric BACTEC assay. The method, boiled down:
as §1

Test [4] deals with Mycobacterium tuberculosis. The experiment in a line: Antimycobacterial activity against isoniazid-resistant Mycobacterium tuberculosis H37Rv at 10 ug/ml by radiometric BACTEC assay. The method, boiled down:
as §1

Test [5] has as its system Mycobacterium tuberculosis. Description: Antimycobacterial activity against rifampin-resistant Mycobacterium tuberculosis H37Rv at 1 to 2 ug/ml by radiometric BACTEC assay. The method, boiled down:
as §1

Test [6] has as its system Mycobacterium tuberculosis. The experiment in a line: Antimycobacterial activity against rifampin-resistant Mycobacterium tuberculosis H37Rv at 10 ug/ml by radiometric BACTEC assay. In outline:
as §1

The test system of test [7] is Mycobacterium tuberculosis. The experiment in a line: Antimycobacterial activity against rifampin-resistant Mycobacterium tuberculosis H37Rv at 5 to 10 ug/ml by radiometric BACTEC assay. The method, boiled down: as §1
In test [8] the test system is Mycobacterium tuberculosis. The experiment in a line: Antimycobacterial activity against isoniazid-resistant Mycobacterium tuberculosis H37Rv at 25 ug/ml by radiometric BACTEC assay. In outline:
as §1

The term inhibition denotes the relative decrease from the control value, in per cent. With `NNC(=O)c1ccncc1` [ISONIAZID], at 1 µg/mL the inhibition in test [1] was 100%. This compound registered an inhibition at 2 µg/mL in test [2] of 0%.

For the compound `CO[C@H]1/C=C/O[C@@]2(C)Oc3c(C)c(O)c4c(O)c(c(/C=N/N5CCN(C)CC5)c(O)c4c3C2=O)NC(=O)/C(C)=C\C=C\[C@H](C)[C@H](O)[C@@H](C)[C@@H](O)[C@@H](C)[C@H](OC(C)=O)[C@@H]1C` [RIFAMPIN], in test [3], the inhibition at 2 µg/mL came out at 0%.

Take `Cc1cn([C@@H]2O[C@H](CO)[C@@H](Br)[C@@H]2O)c(=O)[nH]c1=O`: the inhibition at 10 µg/mL in test [4] is 75%; in test [6], 70%. The compound further had an inhibition at 2 µg/mL in test [2] of 50%. Also, the “inhibition (INH)” value in test [5] stood at 50%.

In turn, `Cc1cn([C@H]2C[C@H](Br)[C@@H](CO)O2)c(=O)[nH]c1=O` came in with an inhibition at 10 µg/mL in test [4] of 50%. In addition, the “inhibition (INH)” value in test [7] was 50%. Besides, testing at 25 µg/mL in test [8] gave an inhibition of 75%.
